From ChEMBL document CHEMBL3124843, “Synthesis, cytostatic, antimicrobial, and anti-HCV activity of 6-substituted 7-(het)aryl-7-deazapurine ribonucleosides” (J Med Chem, 2014)
Active and inactive are the calls of the source. The rule behind the calls is not given here.

What was measured:
[1] = tested on: HCT-116; experiment: Cytostatic activity against p53-deficient human HCT116 cells after 72 hrs by MTT assay; format: functional, cell-based; settings: HCT-116, 72 h
Method in brief: (§1)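 IC50 is the concentration that cuts cell growth by 50%, read by quantitative metabolic MTT staining after a 3-day treatment. The resistant sublines were made by raising the concentration of the cytotoxic drug step by step. CEM-DNR-bulk (daunorubicin-selected) stably overexpresses mrp-1. K562-TAX (paclitaxel-selected) expresses only mdr-1. HCT116p53−/− carries null p53 alleles. BJ and MRC-5 are nonmalignant fibroblasts.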

[2] = Cytotoxicity against human HuH7 cells infected with Hepatitis C virus subtype 1b; format: cell-based, Huh-7
[3] = tested on: BJ; experiment: Cytostatic activity against human BJ cells after 72 hrs by MTT assay; format: ADME, cell-based; method in brief: as §1
[4] = tested on: HepG2; experiment: Antiproliferative activity against human HepG2 cells after 72 hrs by XTT assay; format: functional, cell-based; settings: HepG2, 72 h
[5] = Antiproliferative activity against human HeLaS3 cells after 72 hrs by XTT assay; format: functional, cell-based; settings: HeLa S3, 72 h
Method in brief: (§2)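 Antiproliferative test on HL-60 promyelocytic leukemia and HeLa S3 cervical carcinoma cells growing in liquid suspension.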

[6] = tested on: Escherichia coli; experiment: Antibacterial activity against Escherichia coli CCM 3954 after 24 hrs; format: functional, organism-based
[7] = tested on: Candida albicans; experiment: Antifungal activity against Candida albicans after 48 hrs; format: functional, organism-based
[8] = Cytostatic activity against human CEM-DNR-bulk cells after 72 hrs by MTT assay; format: functional, cell-based; method in brief: as §1
[9] = tested on: Staphylococcus haemolyticus; experiment: Antibacterial activity against methicillin-resistant Staphylococcus haemolyticus A/16568 after 24 hrs; format: functional, organism-based
[10] = tested on: K562; experiment: Cytostatic activity against human K562 cells after 72 hrs by MTT assay; format: functional, cell-based; settings: K562, 72 h; method in brief: as §1
[11] = tested on: Candida tropicalis; experiment: Antifungal activity against Candida tropicalis after 48 hrs; format: functional, organism-based
[12] = tested on: Pichia kudriavzevii; experiment: Antifungal activity against Candida crusei after 48 hrs; format: functional, organism-based
[13] = tested on: Candida parapsilosis; experiment: Antifungal activity against Candida parapsilosis after 48 hrs; format: functional, organism-based
[14] = tested on: MRC5; experiment: Cytostatic activity against human MRC5 cells after 72 hrs by MTT assay; format: ADME, cell-based; settings: MRC5, 72 h; method in brief: as §1
[15] = tested on: Escherichia coli; experiment: Antibacterial activity against multi-resistant Escherichia coli C/16702 after 24 hrs; format: functional, organism-based
[16] = tested on: HCT-116; experiment: Cytostatic activity against human HCT116 cells after 72 hrs by MTT assay; format: functional, cell-based; settings: HCT-116, 72 h; method in brief: as §1
[17] = tested on: CCRF-CEM; experiment: Cytostatic activity against human CCRF-CEM cells after 72 hrs by MTT assay; format: functional, cell-based; method in brief: as §1
[18] = tested on: Staphylococcus aureus; experiment: Antibacterial activity against Staphylococcus aureus CCM 3953 after 24 hrs; format: functional, organism-based
[19] = tested on: Enterococcus faecalis; experiment: Antibacterial activity against Enterococcus faecalis CCM 4224 after 24 hrs; format: functional, organism-based
[20] = tested on: Pseudomonas aeruginosa; experiment: Antibacterial activity against Pseudomonas aeruginosa CCM 3955 after 24 hrs; format: functional, organism-based
[21] = tested on: K562; experiment: Cytostatic activity against paclitaxel-resistant human K562 cells after 72 hrs by MTT assay; format: functional, cell-based; settings: K562, 72 h; method in brief: as §1
[22] = tested on: HL-60; experiment: Antiproliferative activity against human HL60 cells after 72 hrs by XTT assay; format: functional, cell-based; settings: HL-60, 72 h; method in brief: as §2
[23] = tested on: Staphylococcus aureus; experiment: Antibacterial activity against methicillin-resistant Staphylococcus aureus MRSA 4591 after 24 hrs; format: functional, organism-based
[24] = tested on: A549; experiment: Cytostatic activity against human A549 cells after 72 hrs by MTT assay; format: functional, cell-based; settings: A549, 72 h; method in brief: as §1
[25] = tested on: Pseudomonas aeruginosa; experiment: Antibacterial activity against multi-resistant Pseudomonas aeruginosa A/16575 after 24 hrs; format: functional, organism-based
[26] = tested on: Hepatitis C virus; experiment: Antiviral activity against Hepatitis C virus subtype 1b infected in human HuH7 cells; format: functional, organism-based, Hepacivirus hominis; settings: genotype 1b, Huh-7

SMILES	IC50 [1]	CC50 [2]	IC50 [3]	IC50 [4]	IC50 [5]	Activity [6]	Activity [7]	IC50 [8]	Activity [9]	IC50 [10]	Activity [11]	Activity [12]	Activity [13]	IC50 [14]	Activity [15]	IC50 [16]	IC50 [17]	Activity [18]	Activity [19]	Activity [20]	further results
C#Cc1cn([C@@H]2O[C@H](CO)[C@@H](O)[C@H]2O)c2nc(C)nc(N)c12	> 20 µM	> 44 µM	> 100 µM	> 20 µM	> 20 µM	inactive	inactive	12.6 µM	inactive	> 20 µM	inactive	inactive	inactive	> 100 µM	inactive	> 20 µM	> 20 µM	inactive	inactive	inactive	IC50 [21]: 3.29 µM; IC50 [22]: > 20 µM; Activity [23]: inactive; IC50 [24]: > 20 µM; Activity [25]: inactive; EC50 [26]: 8 µM
COc1nc(N)nc2c1c(-c1ccoc1)cn2[C@@H]1O[C@H](CO)[C@@H](O)[C@H]1O	> 20 µM	> 44 µM	> 100 µM	> 20 µM	> 20 µM	inactive	inactive	> 20 µM	inactive	> 20 µM	inactive	inactive	inactive	> 100 µM	inactive	> 20 µM	> 20 µM	inactive	inactive	inactive	IC50 [21]: > 20 µM; IC50 [22]: > 20 µM; Activity [23]: inactive; IC50 [24]: > 20 µM; Activity [25]: inactive; EC50 [26]: 19.7 µM
Nc1nc(N)c2c(-c3cccs3)cn([C@@H]3O[C@H](CO)[C@@H](O)[C@H]3O)c2n1	> 20 µM	> 44 µM	> 100 µM	> 20 µM	> 20 µM	inactive	inactive	> 20 µM	inactive	> 20 µM	inactive	inactive	inactive	> 100 µM	inactive	> 20 µM	> 20 µM	inactive	inactive	inactive	IC50 [21]: > 20 µM; IC50 [22]: > 20 µM; Activity [23]: inactive; IC50 [24]: > 20 µM; Activity [25]: inactive; EC50 [26]: 10 µM
COc1nc(N)nc2c1c(-c1cccs1)cn2[C@@H]1O[C@H](CO)[C@@H](O)[C@H]1O	> 20 µM	> 44 µM	99.9 µM	> 20 µM	> 20 µM	inactive	inactive	> 20 µM	inactive	> 20 µM	inactive	inactive	inactive	> 100 µM	inactive	> 20 µM	> 20 µM	inactive	inactive	inactive	IC50 [21]: > 20 µM; IC50 [22]: > 20 µM; Activity [23]: inactive; IC50 [24]: > 20 µM; Activity [25]: inactive; EC50 [26]: 6.07 µM
COc1nc(N)nc2c1c(-c1ccco1)cn2[C@@H]1O[C@H](CO)[C@@H](O)[C@H]1O	> 20 µM	> 44 µM	> 100 µM	> 20 µM	> 20 µM	inactive	inactive	> 20 µM	inactive	> 20 µM	inactive	inactive	inactive	89.7 µM	inactive	> 20 µM	> 20 µM	inactive	inactive	inactive	IC50 [21]: > 20 µM; IC50 [22]: > 20 µM; Activity [23]: inactive; IC50 [24]: > 20 µM; Activity [25]: inactive; EC50 [26]: 2.44 µM
Nc1nc(N)c2c(-c3ccco3)cn([C@@H]3O[C@H](CO)[C@@H](O)[C@H]3O)c2n1	> 20 µM	> 44 µM	> 100 µM	> 20 µM	> 20 µM	inactive	inactive	> 20 µM	inactive	> 20 µM	inactive	inactive	inactive	> 100 µM	inactive	> 20 µM	> 20 µM	inactive	inactive	inactive	IC50 [21]: > 20 µM; IC50 [22]: > 20 µM; Activity [23]: inactive; IC50 [24]: > 20 µM; Activity [25]: inactive; EC50 [26]: 12.5 µM
Nc1nc(N)c2c(-c3ccoc3)cn([C@@H]3O[C@H](CO)[C@@H](O)[C@H]3O)c2n1	> 20 µM	> 44 µM	> 100 µM	> 20 µM	> 20 µM	inactive	inactive	> 20 µM	inactive	> 20 µM	inactive	inactive	inactive	> 100 µM	inactive	> 20 µM	> 20 µM	inactive	inactive	inactive	IC50 [21]: > 20 µM; IC50 [22]: > 20 µM; Activity [23]: inactive; IC50 [24]: > 20 µM; Activity [25]: inactive; EC50 [26]: 21.3 µM
COc1nc(N)nc2c1c(-c1ccsc1)cn2[C@@H]1O[C@H](CO)[C@@H](O)[C@H]1O	> 20 µM	> 44 µM	> 100 µM	> 20 µM	> 20 µM	inactive	inactive	> 20 µM	inactive	> 20 µM	inactive	inactive	inactive	> 100 µM	inactive	> 20 µM	> 20 µM	inactive	inactive	inactive	IC50 [21]: > 20 µM; IC50 [22]: > 20 µM; Activity [23]: inactive; IC50 [24]: > 100 µM; Activity [25]: inactive; EC50 [26]: 14.5 µM
